# Measurements taken from the RNAGym collection of RNA variant scans (doi:10.1002/anie.201605470).
# B1: Osa-1-4 twister ribozyme (parent)
# chain: CCGCCUAACACUGCCAAUGCCGGUCCCAAGCCCGGAUAAAAGUGGAGGGGGCGG
# Variants of: B1
# Test: self-cleavage, relative activity (ratio to wild type); higher = more cleavage; co-transcriptional
# In short: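 For each read, cleavage status was taken from whether upstream sequence was present. The reads came from an Oryza sativa twister ribozyme of 54 nucleotides, whose DNA template was synthesised with 97 % wild-type base and 1 % of each other base at the 48 positions downstream of the cleavage site. The template was transcribed in vitro at 37 °C for 2 h with co-transcriptional self-cleavage, and the RNA was reverse-transcribed using a template-switching oligonucleotide, PCR-amplified and deep-sequenced. Relative activity is the fraction cleaved normalised to wild type.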
row,Variant,self-cleavage
1,CCGCCUAACACUGCCAAUGCCGGUCCCAAGACCGGAUAAAAGUGAAGGGGGCGG [C31A G45A],0.02
2,CCGCCUAACACUGCCAAUGCCGGUCCCAAGACCGGAUAAAAGUGUAGGGGGCGG [C31A G45U],0.02
3,CCGCCUAACACUGCCAAUGCCGGUCCCAAGACCGGAUAAAAGUGCAGGGGGCGG [C31A G45C],0.01
4,CCGCCUAACACUGCCAAUGCCUGUCCCAAGACCGGAUAAAAGUGGAGGGGGCGG [C31A G22U],0.04
5,CCGCCUAACACUGCCAAUGCCAGUCCCAAGACCGGAUAAAAGUGGAGGGGGCGG [C31A G22A],0.04
6,CCGCCUAACACUGCCAAUGCCCGUCCCAAGACCGGAUAAAAGUGGAGGGGGCGG [C31A G22C],0.02
7,CCGCCUAACACUGCCAAUGCCGGUCCCAAGACCGGAUAAAAGUGGAGGGGGCGA [C31A G54A],0.04
8,CCGCCUAACACUGCCAAUGCCGGUCCCAAGACCGGAUAAAAGUGGAGGGGGCGC [C31A G54C],0.04
9,CCGCCUAACACUGCCAAUGCCGGUCCCAAGACCGGAUAAAAGUGGAGGGGGCGU [C31A G54U],0.05
10,CCGCCUAAUACUGCCAAUGCCGGUCCCAAGGCCGGAUAAAAGUGGAGGGGGCGG [C31G C9U],0.06
11,CCGCCUAAGACUGCCAAUGCCGGUCCCAAGGCCGGAUAAAAGUGGAGGGGGCGG [C31G C9G],0.23
12,CCGCCUAAAACUGCCAAUGCCGGUCCCAAGGCCGGAUAAAAGUGGAGGGGGCGG [C31G C9A],0.03
13,CCGCCUAACACUGCCAAUCCCGGUCCCAAGACCGGAUAAAAGUGGAGGGGGCGG [C31A G19C],0.02
14,CCGCCUAACACUGCCAAUACCGGUCCCAAGACCGGAUAAAAGUGGAGGGGGCGG [C31A G19A],0.04
15,CCGCCUAACACUGCCAAUUCCGGUCCCAAGACCGGAUAAAAGUGGAGGGGGCGG [C31A G19U],0.02
16,CCGCCUAACACUGCCAAUGCCGUUCCCAAGACCGGAUAAAAGUGGAGGGGGCGG [C31A G23U],0.02
17,CCGCCUAACACUGCCAAUGCCGAUCCCAAGACCGGAUAAAAGUGGAGGGGGCGG [C31A G23A],0.03
18,CCGCCUAACACUGCCAAUGCCGCUCCCAAGACCGGAUAAAAGUGGAGGGGGCGG [C31A G23C],0.02
19,CCGCCUAACACUGCCAAUGCCGGUCCCAAGACCGGAUAAAACUGGAGGGGGCGG [C31A G42C],0.02
20,CCGCCUAACACUGCCAAUGCCGGUCCCAAGACCGGAUAAAAAUGGAGGGGGCGG [C31A G42A],0.03
21,CCGCCUAACACUGCCAAUGCCGGUCCCAAGACCGGAUAAAAUUGGAGGGGGCGG [C31A G42U],0.01
22,CCGCCUAACACUGCCAAUGCCGGGCCCAAUCCCGGAUAAAAGUGGAGGGGGCGG [G30U U24G],0.01
23,CCGCCUAACACUGCCAAUGCCGGACCCAAUCCCGGAUAAAAGUGGAGGGGGCGG [G30U U24A],0.02
24,CCGCCUAACACUGCCAAUGCCGGCCCCAAUCCCGGAUAAAAGUGGAGGGGGCGG [G30U U24C],0.02

row,Variant,self-cleavage
1,CCGCCUAACACUGCCAAUGCCGGUCCCAAGACGGGAUAAAAGUGGAGGGGGCGG [C31A C33G],0.02
2,CCGCCUAACACUGCCAAUGCCGGUCCCAAGACUGGAUAAAAGUGGAGGGGGCGG [C31A C33U],0.03
3,CCGCCUAACACUGCCAAUGCCGGUCCCAAGACAGGAUAAAAGUGGAGGGGGCGG [C31A C33A],0.05
4,CCGCCUAACACUGCCAAUGCCGGUCCCAAUCCCGGACAAAAGUGGAGGGGGCGG [G30U U37C],0.04
5,CCGCCUAACACUGCCAAUGCCGGUCCCAAUCCCGGAGAAAAGUGGAGGGGGCGG [G30U U37G],0.04
6,CCGCCUAACACUGCCAAUGCCGGUCCCAAUCCCGGAAAAAAGUGGAGGGGGCGG [G30U U37A],0.02
7,CCGCCUAACACUGCCAAUGCCGGUCCCAAGACCGGAUAAAAGUCGAGGGGGCGG [C31A G44C],0.03
8,CCGCCUAACACUGCCAAUGCCGGUCCCAAGACCGGAUAAAAGUUGAGGGGGCGG [C31A G44U],0.03
9,CCGCCUAACACUGCCAAUGCCGGUCCCAAGACCGGAUAAAAGUAGAGGGGGCGG [C31A G44A],0.04
10,CCGCCUAACACUGCCAAUGCCGGUCCCAAGACCGGAAAAAAGUGGAGGGGGCGG [C31A U37A],0.03
11,CCGCCUAACACUGCCAAUGCCGGUCCCAAGACCGGAGAAAAGUGGAGGGGGCGG [C31A U37G],0.05
12,CCGCCUAACACUGCCAAUGCCGGUCCCAAGACCGGACAAAAGUGGAGGGGGCGG [C31A U37C],0.04
13,CCGCCUAACACUGCCAAUGCCGGUCCCAAGAUCGGAUAAAAGUGGAGGGGGCGG [C31A C32U],0.01
14,CCGCCUAACACUGCCAAUGCCGGUCCCAAGAGCGGAUAAAAGUGGAGGGGGCGG [C31A C32G],0.02
15,CCGCCUAACACUGCCAAUGCCGGUCCCAAGAACGGAUAAAAGUGGAGGGGGCGG [C31A C32A],0.04
16,CCGCCUAACACUGCCAACGCCGGUCCCAAUCCCGGAUAAAAGUGGAGGGGGCGG [G30U U18C],0.04
17,CCGCCUAACACUGCCAAGGCCGGUCCCAAUCCCGGAUAAAAGUGGAGGGGGCGG [G30U U18G],0.04
18,CCGCCUAACACUGCCAAAGCCGGUCCCAAUCCCGGAUAAAAGUGGAGGGGGCGG [G30U U18A],0.03
19,CCGCCUAACACUGCCAAUGCCGGUCCCAAUACCGGAUAAAAGUGGAGGGGGCGG [C31A G30U],0.01
20,CCGCCUAACACUGCCAAUGCCGGUCCCAAAACCGGAUAAAAGUGGAGGGGGCGG [C31A G30A],0.02
21,CCGCCUAACACUGCCAAUGCCGGUCCCAACACCGGAUAAAAGUGGAGGGGGCGG [C31A G30C],0.03
22,CCGCCUAACACUGCCAAUGCCGGUCCCAAGACCGGAUAAAAGUGGAGGGGUCGG [C31A G51U],0.04
23,CCGCCUAACACUGCCAAUGCCGGUCCCAAGACCGGAUAAAAGUGGAGGGGCCGG [C31A G51C],0.02
24,CCGCCUAACACUGCCAAUGCCGGUCCCAAGACCGGAUAAAAGUGGAGGGGACGG [C31A G51A],0.04
